Data from ChEMBL document CHEMBL4689842, “EUbOPEN Chemogenomics Library wave 1” (2021).

System: Fibroblast
Experiment: Multiplex assay against human fibroblast
Assay type: toxicity, cell-based
Summary of the method: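 Live cells were stained at seeding with Hoechst33342, BioTracker Green Microtubule Cytoskeleton Dye, MitoTracker Red and Annexin V Alexa Fluor 680, then imaged on a CQ1 microscope at 37°C and 5% CO2 after compound addition. CellPathfinder machine-learning gating split cells into Hoechst high-intensity objects or normal cells. Normal cells were split into healthy, pyknosed or fragmented nuclei, and pyknosed cells into mitotic or apoptotic. Tubulin, mitochondrial-mass and membrane-permeability phenotypes are per cents of healthy-nucleus cells.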

[1] = 12 h, 1 µM, compound concentration 1 uM, replicate 1
[2] = 12 h, 1 µM, compound concentration 1 uM, replicate 2
[3] = 12 h, 10 µM, compound concentration 10 uM, replicate 1
[4] = 12 h, 10 µM, compound concentration 10 uM, replicate 2
[5] = 24 h, 1 µM, compound concentration 1 uM, replicate 1
[6] = 24 h, 1 µM, compound concentration 1 uM, replicate 2
[7] = 24 h, 10 µM, compound concentration 10 uM, replicate 1
[8] = 24 h, 10 µM, compound concentration 10 uM, replicate 2
[9] = 48 h, 1 µM, compound concentration 1 uM, replicate 1
[10] = 48 h, 1 µM, compound concentration 1 uM, replicate 2
[11] = 48 h, 10 µM, compound concentration 10 uM, replicate 1
[12] = 48 h, 10 µM, compound concentration 10 uM, replicate 2

Cc1[nH]c(/C=C2\C(=O)Nc3ccc(S(=O)(=O)N(C)c4cccc(Cl)c4)cc32)c(C)c1C(=O)N1CCN(C)CC1 was tested. Which “Population Apoptotic (%)” value [1] did it give?
The value was 64%.

What about the “Population Fragmented Nuclei (%)” value [1] of the same compound?
Its value is 25%.

What about the “Population Healthy Nuclei (%)” value [1] of the same compound?
Its value is 51%.

And the “Population Hoechst High Intensity Objects (%)” value [1]?
Its value is 8%.

What about the “Population Membrane Permeable-Phenotype (%)” value [1] of the same compound?
The value was 40%.

And the “Population Mitochondria Different-Phenotype (%)” value [1]?
Its value is 6%.

And the “Population Mitotic Cells (%)” value [1]?
The value was 35%.

And the “Population Normal (%)” value [1]?
Its value is 91%.

And the “Population Pyknosed Nuclei (%)” value [1]?
Its value is 22%.

What about the “Population Tubulin-Different-Phenotype (%)” value [1] of the same compound?
Its value is 43%.

What about the “Total Cell Count” value [1] of the same compound?
Its value is 68.

And the “Population Apoptotic (%)” value [2]?
The value was 100%.

What about the “Population Fragmented Nuclei (%)” value [2] of the same compound?
Its value is 16%.

And the “Population Healthy Nuclei (%)” value [2]?
The value was 77%.

And the “Population Hoechst High Intensity Objects (%)” value [2]?
The value was 12%.

And the “Population Membrane Permeable-Phenotype (%)” value [2]?
Its value is 12%.

What about the “Population Mitochondria Different-Phenotype (%)” value [2] of the same compound?
Its value is 42%.

What about the “Population Mitotic Cells (%)” value [2] of the same compound?
Its value is 0%.

What about the “Population Normal (%)” value [2] of the same compound?
Its value is 87%.

And the “Population Pyknosed Nuclei (%)” value [2]?
Its value is 6%.

And the “Population Tubulin-Different-Phenotype (%)” value [2]?
Its value is 68%.

And the “Total Cell Count” value [2]?
The value was 90.

What about the “Population Apoptotic (%)” value [3] of the same compound?
The value was 61%.

What about the “Population Fragmented Nuclei (%)” value [3] of the same compound?
The value was 20%.

And the “Population Healthy Nuclei (%)” value [3]?
Its value is 61%.

What about the “Population Hoechst High Intensity Objects (%)” value [3] of the same compound?
Its value is 5%.

And the “Population Membrane Permeable-Phenotype (%)” value [3]?
Its value is 59%.

And the “Population Mitochondria Different-Phenotype (%)” value [3]?
The value was 13%.

What about the “Population Mitotic Cells (%)” value [3] of the same compound?
The value was 38%.

And the “Population Normal (%)” value [3]?
The value was 94%.

And the “Population Pyknosed Nuclei (%)” value [3]?
Its value is 18%.

And the “Population Tubulin-Different-Phenotype (%)” value [3]?
Its value is 93%.

And the “Total Cell Count” value [3]?
Its value is 76.

What about the “Population Apoptotic (%)” value [4] of the same compound?
Its value is 25%.

What about the “Population Fragmented Nuclei (%)” value [4] of the same compound?
The value was 10%.

And the “Population Healthy Nuclei (%)” value [4]?
The value was 74%.

And the “Population Hoechst High Intensity Objects (%)” value [4]?
Its value is 12%.

What about the “Population Membrane Permeable-Phenotype (%)” value [4] of the same compound?
Its value is 40%.

What about the “Population Mitochondria Different-Phenotype (%)” value [4] of the same compound?
The value was 97%.

And the “Population Mitotic Cells (%)” value [4]?
The value was 75%.

What about the “Population Normal (%)” value [4] of the same compound?
Its value is 87%.

And the “Population Pyknosed Nuclei (%)” value [4]?
The value was 16%.

What about the “Population Tubulin-Different-Phenotype (%)” value [4] of the same compound?
Its value is 100%.

What about the “Total Cell Count” value [4] of the same compound?
Its value is 70.

What about the “Population Apoptotic (%)” value [5] of the same compound?
The value was 53%.

What about the “Population Fragmented Nuclei (%)” value [5] of the same compound?
Its value is 22%.

What about the “Population Healthy Nuclei (%)” value [5] of the same compound?
Its value is 56%.

What about the “Population Hoechst High Intensity Objects (%)” value [5] of the same compound?
Its value is 3%.

What about the “Population Membrane Permeable-Phenotype (%)” value [5] of the same compound?
Its value is 28%.

And the “Population Mitochondria Different-Phenotype (%)” value [5]?
Its value is 14%.

What about the “Population Mitotic Cells (%)” value [5] of the same compound?
Its value is 46%.

And the “Population Normal (%)” value [5]?
Its value is 96%.

And the “Population Pyknosed Nuclei (%)” value [5]?
Its value is 20%.

And the “Population Tubulin-Different-Phenotype (%)” value [5]?
Its value is 62%.

And the “Total Cell Count” value [5]?
Its value is 64.

What about the “Population Apoptotic (%)” value [6] of the same compound?
The value was 100%.

And the “Population Fragmented Nuclei (%)” value [6]?
Its value is 18%.

What about the “Population Healthy Nuclei (%)” value [6] of the same compound?
Its value is 72%.

And the “Population Hoechst High Intensity Objects (%)” value [6]?
Its value is 8%.

What about the “Population Membrane Permeable-Phenotype (%)” value [6] of the same compound?
Its value is 10%.

What about the “Population Mitochondria Different-Phenotype (%)” value [6] of the same compound?
The value was 40%.

What about the “Population Mitotic Cells (%)” value [6] of the same compound?
The value was 0%.

What about the “Population Normal (%)” value [6] of the same compound?
Its value is 91%.

What about the “Population Pyknosed Nuclei (%)” value [6] of the same compound?
Its value is 9%.

And the “Population Tubulin-Different-Phenotype (%)” value [6]?
Its value is 55%.

And the “Total Cell Count” value [6]?
The value was 65.

What about the “Population Apoptotic (%)” value [7] of the same compound?
The value was 77%.

And the “Population Fragmented Nuclei (%)” value [7]?
The value was 41%.

What about the “Population Healthy Nuclei (%)” value [7] of the same compound?
Its value is 46%.

And the “Population Hoechst High Intensity Objects (%)” value [7]?
Its value is 7%.

What about the “Population Membrane Permeable-Phenotype (%)” value [7] of the same compound?
Its value is 38%.

And the “Population Mitochondria Different-Phenotype (%)” value [7]?
Its value is 50%.

And the “Population Mitotic Cells (%)” value [7]?
The value was 22%.

And the “Population Normal (%)” value [7]?
Its value is 92%.

And the “Population Pyknosed Nuclei (%)” value [7]?
Its value is 12%.

And the “Population Tubulin-Different-Phenotype (%)” value [7]?
Its value is 97%.

What about the “Total Cell Count” value [7] of the same compound?
Its value is 79.

And the “Population Apoptotic (%)” value [8]?
Its value is 100%.

And the “Population Fragmented Nuclei (%)” value [8]?
Its value is 17%.

What about the “Population Healthy Nuclei (%)” value [8] of the same compound?
Its value is 73%.

What about the “Population Hoechst High Intensity Objects (%)” value [8] of the same compound?
The value was 8%.

And the “Population Membrane Permeable-Phenotype (%)” value [8]?
The value was 84%.

And the “Population Mitochondria Different-Phenotype (%)” value [8]?
Its value is 100%.

And the “Population Mitotic Cells (%)” value [8]?
Its value is 0%.

What about the “Population Normal (%)” value [8] of the same compound?
The value was 91%.

And the “Population Pyknosed Nuclei (%)” value [8]?
Its value is 9%.

What about the “Population Tubulin-Different-Phenotype (%)” value [8] of the same compound?
The value was 100%.

And the “Total Cell Count” value [8]?
The value was 71.

What about the “Population Apoptotic (%)” value [9] of the same compound?
Its value is 61%.

What about the “Population Fragmented Nuclei (%)” value [9] of the same compound?
Its value is 30%.

What about the “Population Healthy Nuclei (%)” value [9] of the same compound?
The value was 48%.

And the “Population Hoechst High Intensity Objects (%)” value [9]?
Its value is 11%.

What about the “Population Membrane Permeable-Phenotype (%)” value [9] of the same compound?
Its value is 17%.

What about the “Population Mitochondria Different-Phenotype (%)” value [9] of the same compound?
Its value is 13%.

What about the “Population Mitotic Cells (%)” value [9] of the same compound?
Its value is 38%.

And the “Population Normal (%)” value [9]?
Its value is 88%.

What about the “Population Pyknosed Nuclei (%)” value [9] of the same compound?
The value was 21%.

And the “Population Tubulin-Different-Phenotype (%)” value [9]?
The value was 65%.

And the “Total Cell Count” value [9]?
Its value is 68.

And the “Population Apoptotic (%)” value [10]?
Its value is 50%.

What about the “Population Fragmented Nuclei (%)” value [10] of the same compound?
Its value is 16%.

What about the “Population Healthy Nuclei (%)” value [10] of the same compound?
Its value is 80%.

And the “Population Hoechst High Intensity Objects (%)” value [10]?
The value was 17%.

What about the “Population Membrane Permeable-Phenotype (%)” value [10] of the same compound?
Its value is 27%.

And the “Population Mitochondria Different-Phenotype (%)” value [10]?
The value was 15%.

What about the “Population Mitotic Cells (%)” value [10] of the same compound?
The value was 50%.

And the “Population Normal (%)” value [10]?
The value was 82%.

And the “Population Pyknosed Nuclei (%)” value [10]?
The value was 2%.

What about the “Population Tubulin-Different-Phenotype (%)” value [10] of the same compound?
The value was 81%.

And the “Total Cell Count” value [10]?
Its value is 88.

And the “Population Apoptotic (%)” value [11]?
Its value is 66%.

And the “Population Fragmented Nuclei (%)” value [11]?
The value was 40%.

And the “Population Healthy Nuclei (%)” value [11]?
The value was 37%.

What about the “Population Hoechst High Intensity Objects (%)” value [11] of the same compound?
The value was 11%.

And the “Population Membrane Permeable-Phenotype (%)” value [11]?
The value was 16%.

And the “Population Mitochondria Different-Phenotype (%)” value [11]?
The value was 76%.

And the “Population Mitotic Cells (%)” value [11]?
The value was 33%.

And the “Population Normal (%)” value [11]?
Its value is 88%.

What about the “Population Pyknosed Nuclei (%)” value [11] of the same compound?
The value was 22%.

What about the “Population Tubulin-Different-Phenotype (%)” value [11] of the same compound?
The value was 100%.

What about the “Total Cell Count” value [11] of the same compound?
Its value is 76.

And the “Population Apoptotic (%)” value [12]?
The value was 50%.

What about the “Population Fragmented Nuclei (%)” value [12] of the same compound?
The value was 21%.

What about the “Population Healthy Nuclei (%)” value [12] of the same compound?
The value was 72%.

What about the “Population Hoechst High Intensity Objects (%)” value [12] of the same compound?
Its value is 8%.

What about the “Population Membrane Permeable-Phenotype (%)” value [12] of the same compound?
The value was 25%.

And the “Population Mitochondria Different-Phenotype (%)” value [12]?
Its value is 52%.

And the “Population Mitotic Cells (%)” value [12]?
The value was 50%.

What about the “Population Normal (%)” value [12] of the same compound?
Its value is 91%.

What about the “Population Pyknosed Nuclei (%)” value [12] of the same compound?
Its value is 6%.

What about the “Population Tubulin-Different-Phenotype (%)” value [12] of the same compound?
The value was 95%.

What about the “Total Cell Count” value [12] of the same compound?
Its value is 72.
